# PTK2B oligo ant: antagonists of Pyk2 self-association, primary screen, Q293 cells, FERM NanoBiT luminescence, HTS. AID 1347419, 2020. hits give low values. Protein-tyrosine kinase 2-beta (Homo sapiens), Q14289. 99,000 tested, 0.83% active. z-score (the deposit names both 25 µM and 10 µM);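 active means Z-score of -3 or lower, scaled per plate to the spread of control and sample wells; inactive means z-score above -3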;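 further: negative z-score means lost luminescence so less FERM oligomerization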
# Target sequence (Q14289 whole entry, looked up): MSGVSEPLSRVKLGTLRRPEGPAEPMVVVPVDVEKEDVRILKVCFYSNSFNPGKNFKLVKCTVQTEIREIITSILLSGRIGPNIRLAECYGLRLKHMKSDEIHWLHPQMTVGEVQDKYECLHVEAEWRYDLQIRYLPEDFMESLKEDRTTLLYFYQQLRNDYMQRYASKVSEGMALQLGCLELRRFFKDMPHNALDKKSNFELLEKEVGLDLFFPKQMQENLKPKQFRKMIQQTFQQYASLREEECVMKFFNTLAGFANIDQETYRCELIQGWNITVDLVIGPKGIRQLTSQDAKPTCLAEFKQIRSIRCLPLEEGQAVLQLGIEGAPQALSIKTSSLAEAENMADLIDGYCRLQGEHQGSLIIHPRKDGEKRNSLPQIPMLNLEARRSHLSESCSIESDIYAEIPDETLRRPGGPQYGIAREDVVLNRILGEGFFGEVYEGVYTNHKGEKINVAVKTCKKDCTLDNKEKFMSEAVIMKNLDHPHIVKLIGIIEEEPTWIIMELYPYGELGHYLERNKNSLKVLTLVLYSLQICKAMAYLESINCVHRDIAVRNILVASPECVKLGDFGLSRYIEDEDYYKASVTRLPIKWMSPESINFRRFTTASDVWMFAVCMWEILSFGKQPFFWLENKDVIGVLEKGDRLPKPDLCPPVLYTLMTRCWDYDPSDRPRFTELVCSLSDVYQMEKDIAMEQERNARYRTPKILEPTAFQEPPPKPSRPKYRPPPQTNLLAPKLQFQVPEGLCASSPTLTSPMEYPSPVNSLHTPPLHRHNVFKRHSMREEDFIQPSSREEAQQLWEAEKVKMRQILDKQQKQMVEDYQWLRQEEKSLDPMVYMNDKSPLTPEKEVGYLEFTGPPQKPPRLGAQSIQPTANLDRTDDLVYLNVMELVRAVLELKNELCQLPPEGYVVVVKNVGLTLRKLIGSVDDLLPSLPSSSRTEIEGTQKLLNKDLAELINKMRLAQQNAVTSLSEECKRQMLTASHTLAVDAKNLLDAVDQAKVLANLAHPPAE
# SF1 activator: activators of human SF-1, primary screen, cell-based, CHO-K1, Gal4-SF-1 LBD, luciferase luminescence | 65,000 tested, 1.9% active | CHO-K1 Gal4-SF-1 LBD luciferase reporter; % increase over DMSO SF-1-specific signal | AID 522, 2006 | activation, % at 10 µM | Steroidogenic factor 1 (Homo sapiens), Q13285;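 active means activation above the mean activation of all tested compounds plus 3 SD, cut at about 50% in these data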
#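 Material: Gal4–SF-1 LBD one-hybrid luciferase reporter in CHO-K1 cells | Amount: 4,000 cells per well | Compound dosing: 10 µM single point, 1% DMSO | Schedule: 20 h compound treatment, 37 °C | Measured by: SteadyLite luciferase luminescence | Evaluation: Percent activation versus DMSO | Control set: DMSO-treated SF-1-transfected cells as negative, DMSO-treated mock-transfected cells lacking SF-1 as background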
# ERa SRC1 pot: enhancers of ERα–SRC-1 coactivator binding, primary screen, biochemical, TR-FRET, ERα LBD, low estradiol | Estrogen receptor (Homo sapiens), P03372 | TR-FRET ERalpha-LBD/SRC-Cy5 coactivator binding, 2 h; 100 = basal binding, no effect | coactivator binding (% of control), % at 25.6 µM | 86,000 tested, 1.3% active; in the data active means activity above about 200%;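 further: binding measured in presence of low estradiol as agonist stimulus; 0% = peptide alone without receptor and 100% = receptor with peptide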
# RORA act: activators of orphan receptor RORA, primary screen, cell-based, luminescence. 65,000 tested, 1.5% active. activation, % at 10 µM. Nuclear receptor ROR-alpha (Homo sapiens), P35398. CHO-K1 Gal4-RORA LBD luciferase reporter; percent increase over mock-subtracted basal signal. AID 560, 2006;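 active means activation above the mean of all tested compounds plus 3 SD, cut at about 49% in these data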;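 further: 0% = DMSO-treated RORA cells and 100% = added signal equal to DMSO minus mock-transfected cells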
# ERa SRC1 inh: ERα–SRC-1 coactivator interaction inhibitors, primary screen, biochemical, TR-FRET, ERα LBD, estradiol-bound. TR-FRET ER-alpha LBD / SRC-1 peptide. inhibition, % at 25.6 µM. Estrogen receptor (Homo sapiens), P03372. 86,000 tested, 1.7% active; in the data active means inhibition above about 50%;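 further: 0% = receptor plus peptide control and 100% = peptide only without receptor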
# ERb SRC1 inh: inhibitors of ERβ-SRC1 coactivator interaction, primary screen, biochemical, TR-FRET, ERβ LBD, SRC-1 peptide | 86,000 tested, 1.3% active | TR-FRET ER-beta LBD / SRC1-Cy5 peptide binding; receptor agonist-loaded with 1 µM estradiol | inhibition, % at 25.6 µM | Estrogen receptor beta (Homo sapiens), Q92731;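 active means compounds whose percent inhibition of the receptor-coactivator binding signal exceeds about 50% in the single-dose screen, limit read from the data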;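 further: 0% = receptor plus peptide wells without compound and 100% = peptide-only wells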
# The depositor's hits bear a star; . = no result shown; [ ] = remark or other dose. The list is not random: actives were taken first. Their share in the collection is about 4.8%.
SMILES,PTK2B oligo ant,SF1 activator,ERa SRC1 pot,RORA act,ERa SRC1 inh,ERb SRC1 inh
CCOc1nnnc2c1sc1nc(N3CCOCC3)c3c(c12)CCCC3,0.33,.,88,.,-1,-4
COc1ccc(C(=O)/C=C/c2ccccc2OC)c(OC(=O)c2ccc([N+](=O)[O-])cc2)c1,-3.3*,.,.,.,.,.
O=C(CN1C(=O)NC2(CCCCCC2)C1=O)c1ccc2c(c1)OCCO2,-2.5,89*,114,25,1,-3
Cn1c(SCc2ccccc2F)nc2cccnc21,0.46,6,110,80*,-7,-17
COc1ccccc1S(=O)(=O)Cc1ccc(C(=O)N2CCN(c3ccc(C)cc3)C(C)C2)o1 (configuration not stated),.,38,.,13,.,.
C#CCOC(=O)C(NC(=O)c1ccccc1)=C1CCCCC1,0.53,.,71,.,11,9
COc1ccc2c(c1)Cc1sc(NC(C)=O)nc1-2,1.1,77*,98,42,-21,-9
CCOc1cccc2cc(C(=O)N3CCc4ccccc43)c(=O)oc12,0.11,1,113,-10,6,-5
CCCCCCN=CC1=C(O)C(C(=O)OC)C(C)(C)CC1=O (configuration not stated),0.11,.,54,.,42,60*
Cc1cccc2cc(C#N)c(SCC(=O)Nc3ccccc3N3CCOCC3)nc12,-1.4,.,295*[fluorescence artefact?],.,20,13
COC(=O)c1nn(-c2ccccc2)c(-c2ccccc2)c1C(=O)c1ccccc1,-3.3*,.,.,.,.,.
O=C(CNc1ccccc1)Nc1ccc(F)cc1,-0.73,61*,96,3,-5,-14
CN1CCc2nc(NC(=O)c3cccc(OC(F)F)c3)sc2C1,1.7,.,116,.,-2,-6
O=c1[nH]nc(Sc2ncnc3sccc23)n1CCc1ccccc1,-1.7,-27,97,-39,-7,1
O=C(Nc1nc(-c2cccs2)cs1)c1cccc(S(=O)(=O)N2CCCCC2)c1,-1.2,-17,233*,2,-11,-9
C[C@]12CC[C@@H]3c4ccc(OC(=O)c5ccccc5)cc4CC[C@H]3[C@@H]1CC[C@@H]2O,.,-9,298*,0,-7,-1
CCOC(=O)c1c(-c2ccc(C)cc2)csc1NC(=O)CCSc1nnc2ccccn12,-1.7,.,.,.,.,.
O=C(CSc1nnc(C2CC2)n1Cc1ccccc1)NCc1ccccc1,-0.02,.,81,.,11,-10
CC(C)C1Oc2ccccc2N(CC(=O)N(Cc2ccncc2)Cc2ccco2)C1=O (configuration not stated),-0.36,.,97,.,-5,-7
COc1cccc2cc(NC(=O)C3CCCCC3)c(=O)oc12,1.1,66*,.,56*,.,.
COc1ccc(N2C(C)=CS/C2=C(/C#N)c2nnc(N3CCOCC3)n2-c2ccccc2)cc1,-0.42,-12,.,-21,.,.
Cc1ccc(C(=O)Nc2ccc(S(=O)(=O)N3CCc4ccccc43)cc2)o1,-1.8,0,105,4,-6,-5
S=C(NCc1cccnc1)Nc1ccc(Cl)cc1,1.1,.,.,.,.,.
CCCCn1nc(NC(=O)c2cccs2)c2cc3ccccc3nc21,-3.1*,6,123,-10,-1,-15
COc1ccc(/C=C/C(=O)Nc2c(C)nn(C)c2C)cc1COc1ccc(Cl)cc1Br,-0.03,.,114,.,37,11
SMILES,PTK2B oligo ant,SF1 activator,ERa SRC1 pot,RORA act,ERa SRC1 inh,ERb SRC1 inh
O=C(c1ccc2c(c1)OCO2)N1CCCc2ccccc21,0.12,-2,106,4,-7,-7
C=CCn1c(SCc2c(F)cccc2Cl)nnc1-c1ccco1,-1.2,9,106,16,-6,-2
COc1ccc(N2CCN(C(=O)CCCn3c(=O)[nH]c4ccsc4c3=O)CC2)cc1,.,.,104,.,-4,75*
Fc1cccc(CSc2ncnc3c2oc2ccccc23)c1,-1.6,-28,402*[fluorescence artefact?],10,47,57*[fluorescence artefact?]
CNc1nc(N(C)C)nc(N(C)C)n1,.,.,99,.,-1,-3
Cn1c(NCc2cccs2)nc2ccccc21,-0.09,35,105,8,-3,-1
COc1ccc(CN(C(=O)c2cc3ccccc3oc2=O)C2CCCC2)cc1,-2.2,.,112,.,-27,-24
CCCCc1ccc(NC(=O)OC)cc1,-0.03,3,531*[fluorescence artefact?],18,-11,19
O=C(Nc1ccc2c(c1)OCCO2)c1cc2sccc2n1Cc1ccc(F)cc1,-3.1*,.,128,.,13,-6
C=CCN(C(=O)CSc1nc2[nH]ncc2c(=O)n1-c1ccccc1OC)c1ccccc1,-1.2,-3,116,-13,1,-6
O=C(Nc1ccc(S(=O)(=O)N2CCCCCC2)cc1)c1ccc(Br)o1,-1.1,13,115,50*,3,-5
Cn1c(SCC(=O)Nc2ccc(NC(=O)c3cccs3)cc2)nnc1-c1ccncc1,0.17,.,89,.,-5,-7
O=C(N/N=C/c1cccnc1)C(O)(c1ccccc1)c1ccccc1,-0.64,.,.,.,.,.
Cc1cc(Cl)c(S(=O)(=O)N2CCSCC2)cc1OCC(=O)NC1CCCCC1,-3.7*,.,105,.,15,-1
O=c1[nH]c2cc3c(cc2cc1C(c1nnnn1Cc1ccccc1)N1CCN2CCCC2C1)OCCO3 (configuration not stated),-0.23,8,129,-12,72*[fluorescence artefact?],44
Cc1ccc(-c2nc3ncccc3o2)cc1NC(=O)Cc1ccc(Cl)cc1,0.14,-5,132,20,52*[fluorescence artefact?],37
CC1=C(C#N)C(Nc2ccc(Cl)cn2)(C(F)(F)F)C(=O)N1 (configuration not stated),-1.9,.,102,.,-4,-10
O=C(c1ccc2c(c1)OCO2)N1CCc2ccccc2C1,0.07,44,117,66*,-1,-11
O=C(c1cccs1)N1CCn2c1nc1ccccc12,-0.41,53*,102,37,-45,-22
Cc1cccc(NC(=O)Cn2nnc(-c3cccs3)n2)c1C,1.1,-13,119,-11,-6,-7
Cc1nc(Oc2cccc(Cl)c2)c2oc3ccccc3c2n1,-0.27,.,93,.,1,74*[fluorescence artefact?]
COc1ccc(OCc2cccc(C(=O)Nn3cc([N+](=O)[O-])cn3)c2)cc1,-0.48,.,117,.,7,-4
COc1cc(OC)cc(-c2nc3ccccc3s2)c1,-0.89,.,102,.,10,-8
Clc1ccc(OCc2nnc(-c3ccccc3Br)o2)c(Cl)c1,-1.1,30,119,90*,6,5

# Compound activity: PubChem, several laboratories
